# Compound activity (PubChem BioAssay)
# This is a sample that favours compounds with a hit; in the whole collection about 3.4% have one here.
# APOBEC3A inh: APOBEC3A ssDNA deaminase inhibitors, primary screen, selectivity assay for APOBEC3G inhibitor project, biochemical, FAM/TAMRA oligo cleavage fluorescence; DNA dC->dU-editing enzyme APOBEC-3A (Homo sapiens), P31941; recombinant A3A, FAM/TAMRA ssDNA deamination fluorescence; inhibition, % at 20 µM; 0.41% of 330,000 active; AID 493011, 2011;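 active = at least 40% inhibition at 20 µM here, with at most 30% in a related deaminase screen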
# Arrestin-AP2 inh: inhibitors of beta-arrestin/AP2 binding, primary screen, biochemical, GPCR trafficking, flow cytometry | beta-arrestin 1 C-terminal peptide binding to AP2 beta2-adaptin appendage (human) | inhibition, % at 10 µM | 0.31% of 340,000 active | FITC-arrestin peptide / GST-AP2 beads; AP2 beta2 appendage carries R879A mutation;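 active = inhibition above a set limit, near 3 SD of compounds lacking own fluorescence, cut at about 54% in these data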
#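 Assay system: GST-AP2 R879A bound to glutathione beads, E. coli-expressed; Medium: PBS with 0.05% Tween 20 and 0.1% BSA; Also added: fluorescein-tagged arrestin peptide at 50 nM final; Timing: 12 min plus 1 h, RT; Measured by: flow cytometry, FL1 (488/535 nm); Evaluation: percent drop in bead-associated FITC signal.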
# AHR act: AHR activators, primary screen, cell-based, luminescence, luciferase reporter, human | Aryl hydrocarbon receptor (Homo sapiens), P35869 | AHR-responsive luciferase reporter cells | activation, % at 5 µM | 2.5% of 320,000 active; in the data active = activation above about 47%
# UCH37 DUB inh: inhibitors of human UCH37 deubiquitinase, primary screen, biochemical, Ub-AMC cleavage, fluorescence. purified proteasome/UCH37. 0.33% of 330,000 active. inhibition, % (concentration not given with the values);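 active = mean inhibition over replicate wells above about 20%, limit read from the data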
#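 Test system – human UCH37 enzyme supplied as purified proteasome complex · Incubation – 30 min preincubation with enzyme, 25 min cleavage at room temperature · Detection – AMC fluorescence from Ub-AMC cleavage, excitation 355 nm, emission 460 nm · Benchmarks – no-proteasome wells (full inhibition) and compound-free wells (no inhibition)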
# PolyA inhibitor: polyadenylation inhibitors in yeast reporter cells, primary screen, luminescence, S. cerevisiae; S. cerevisiae SKY197-pL101 polyadenylation reporter, beta-gal luminescence; efflux-impaired pdr1/pdr3 knockout yeast; score 100 = 6 SD above DMSO; activity score, % at 12 µM; 0.02% of 300,000 active; AID 1875, 2009;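 active = lowest replicate activity score at least 50, where 100 means six control SD above control mean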;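 note: yeast exposed to compound for 9 h at 30 °C; higher score means more reporter readthrough which indicates perturbed polyadenylation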
# APOBEC3G inh: APOBEC3G DNA deaminase inhibitors, primary screen, biochemical, fluorescence, single-stranded DNA substrate, uHTS; DNA dC->dU-editing enzyme APOBEC-3G (Homo sapiens), Q9HC16; recombinant A3G, ssDNA deamination FAM/TAMRA fluorescence; inhibition, % at 20 µM; 0.28% of 330,000 active; AID 493012, 2011;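 active = inhibition of at least 40% at 20 µM, with no more than 30% in the related APOBEC3A deaminase screen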
# Target sequence (Q9HC16 whole entry, looked up): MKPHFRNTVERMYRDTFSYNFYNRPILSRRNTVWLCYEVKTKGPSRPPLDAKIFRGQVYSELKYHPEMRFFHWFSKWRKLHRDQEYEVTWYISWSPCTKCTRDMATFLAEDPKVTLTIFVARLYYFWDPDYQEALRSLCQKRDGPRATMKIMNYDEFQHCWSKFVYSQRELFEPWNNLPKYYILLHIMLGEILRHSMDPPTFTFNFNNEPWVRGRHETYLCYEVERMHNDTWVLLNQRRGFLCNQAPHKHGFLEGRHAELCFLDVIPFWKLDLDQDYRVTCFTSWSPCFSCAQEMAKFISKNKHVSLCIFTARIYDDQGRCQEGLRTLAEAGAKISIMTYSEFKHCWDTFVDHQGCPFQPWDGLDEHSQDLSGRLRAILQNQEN
# APOBEC3G confirm: APOBEC3G deaminase inhibitor retest, confirmation, biochemical, fluorescence, single-stranded DNA substrate, single concentration. 72% of 890 active. recombinant A3G ssDNA deaminase, UDG/FAM-TAMRA fluorescence. inhibition, % at 20 µM. shares compounds with APOBEC3G inh;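 active = inhibition reaching a set limit in any replicate at 20 µM, the limit being 80% of the first screen's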
# UDG A3G counter: E. coli UDG inhibitors, confirmation, counter-screen for APOBEC3G inhibitor project, biochemical, single concentration, fluorescence, FAM/TAMRA oligo | shares compounds with APOBEC3G inh | UDG counterscreen | inhibition, % at 20 µM | 710 tested, under 10 active;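 active = compounds giving 40% or more inhibition at 20 µM in any one of the three replicates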;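 note: inhibitors lower the FAM signal released by uracil excision and alkaline cleavage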
# Arr AP2 CP1: inhibitors of arrestin peptide binding to AP2, confirmation, biochemical, cherry pick 1, flow cytometry beads | GST-AP2 beads, FITC arrestin peptide binding; GST-fused beta2-adaptin appendage, R879A mutant | 2% of 1,300 active | AID 504908, 2011 | shares compounds with Arrestin-AP2 inh | inhibition, % at 10 µM;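 active = inhibition above a set limit, roughly 3 SD of non-fluorescent compound noise, cut at about 38% in these data; inactive = inhibition at or below that limit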;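 note: loss of bead fluorescence from 50 nM FITC arrestin peptide bound to appendage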
# GST-FITC bead: GST-fluorescein capture on glutathione beads, confirmation, artefact control for arrestin-AP2 inhibitor project, biochemical, cherry pick 1, flow cytometry | GST-fluorescein binding to GSH beads, fluorescence, counter-screen | inhibition, % at 10 µM | shares compounds with Arrestin-AP2 inh | 2% of 1,300 active;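 active = inhibition above 50%, about 3 SD of the inhibition seen with non-fluorescent compounds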;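 note: fluorescein maleimide labelled GST captured on 4 micron glutathione beads; higher means more loss of bead fluorescence from quenching or blocked binding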
# A number is an active result; . = inactive; / = no result given.
SMILES,APOBEC3A inh,Arrestin-AP2 inh,AHR act,UCH37 DUB inh,PolyA inhibitor,APOBEC3G inh,APOBEC3G confirm,UDG A3G counter,others
NC(N)=Nc1ccc2[nH]c3c(c2c1)C[C@@]1(O)[C@H]2Cc4ccc(O)c5c4[C@@]1(CCN2CC1CC1)[C@H]3O5,.,.,.,.,/,83.9,96.8,.,
Oc1ccc2c3c1O[C@H]1[C@@H](O)CC[C@@]4(O)[C@@H](C2)N(CC2CCC2)CC[C@]314,.,.,.,.,.,.,/,/,
Nc1ccc(Br)cc1,/,.,/,.,/,/,/,/,
C/C(=N\Nc1cccc2ccccc12)c1c(O)n(Cc2ccccc2)c(=O)[nH]c1=O,.,.,50.6,.,.,41.5,.,.,
Nc1c2c(nc3ccccc13)CCN(Cc1ccccc1)C2,.,.,.,.,.,.,/,/,
CC(=O)O[C@@H]1C=C[C@](C)(O)C[C@@H](C)CC=C[C@H]2[C@H](O)[C@@](C)(O)[C@@H](C)[C@H]3[C@H](Cc4ccccc4)NC(=O)[C@@]312,/,/,/,.,/,/,/,/,
COc1cc2c(cc1OC)-c1c3c(cc4c1[C@@H](C2)N(C)CC4)OCO3,.,.,54.9,.,.,45.5,.,/,
CCN1C(=O)CC(c2cccnc2)=Nc2ccccc21,.,.,.,.,.,.,/,/,
O=C1CC(c2cccnc2)=NN1c1ccc(Cl)cc1Cl,.,61.4,.,.,.,.,/,/,Arr AP2 CP1=.;GST-FITC bead=.
N#Cc1c(N=CC2C(=O)NC(=S)NC2=O)sc2c1CCCC2,/,/,/,.,/,/,/,/,
CCn1c(NN=O)nc2ccccc21,.,.,.,.,.,58.4,.,.,
NC(N)=NN=Cc1cn(-c2ccccc2)nc1-c1cccs1,/,/,/,.,/,/,/,/,
O=C1NC(=O)N(CCC2=CCCCC2)C(=O)/C1=C\c1cccs1,.,55.1,.,.,.,.,/,/,Arr AP2 CP1=.;GST-FITC bead=.
COc1cc(C=Nn2cnnc2)ccc1OC(=O)N(C)C,/,/,/,.,/,/,/,/,
Cc1ccc(CC(=O)N2CCN(C)CC2)cc1,.,55.0,.,.,.,.,/,/,Arr AP2 CP1=.;GST-FITC bead=.
Nc1cc2nc3ccccc3nc2cc1N,.,.,.,.,.,48.4,25.2,.,
O=C1C2CCCN2C(c2cccs2)N1c1ccccn1 (configuration not stated),.,.,.,.,.,88.9,.,.,
C/C(=N\NC(=O)c1ccccc1)c1c(O)n(Cc2ccccc2)c(=O)[nH]c1=O,.,.,.,.,.,.,/,/,
C#CC1(O)CCC2C3CCC4=CC(=NOCC(=O)NCC(=O)NC(C(=O)O)C(C)C)CC[C@]4(C)C3CC[C@@]21C (some centres not stated),/,/,/,.,/,/,/,/,
Nc1ccc2cc(Br)ccc2c1,.,60.5,.,.,.,.,/,/,Arr AP2 CP1=.;GST-FITC bead=.
